Structures are written as SMILES. The source made the active and inactive calls. The calls are words filed in the database; no cut-off is given here.

For data set [1], the system named is Mus musculus. Description: Toxicity in Kunming mouse xenografted with human HepG2 cells assessed as change in body weight at 50 mg/kg, iv administered 24 hrs after tumor implantation one dose per two day for total of four treatment measured after 24 hrs last postdose (reference value: 19.10 +/- 1.29 g). The settings on record: in vivo. (In xenograft studies the graft and the host belong to different species.)

Data set [2] has as its system HepG2. The data set can be described thus: Induction of apoptosis in human HepG2 cells assessed as early apoptotic cells at 4 uM after 24 hrs using annexin V-propidium iodide staining by flow cytometry (reference value: 3%). It is filed as functional.
Data set [3] concerns HepG2. The data set can be described thus: Induction of apoptosis in human HepG2 cells assessed as appearance of apoptotic bodies at 1 to 4 uM after 24 hrs using DAPI staining by fluorescent microscopy. It is filed as functional, cell-based. Summed up: (§1)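 HepG2 cells seeded at 1 × 10⁵ cells/well and treated 24 h at 1, 2 or 4 µM. Living cells first viewed under inverted light microscope (×200). Cells then fixed 20 min in 4% paraformaldehyde, stained 10 min with DAPI (1 mg/ml) and examined by fluorescence microscopy (×400, 340 nm excitation) for nuclear changes and apoptotic bodies.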

Data set [4] has as its system Mus musculus. Description: Toxicity in Kunming mouse xenografted with human HepG2 cells assessed as change in body weight at 12.5 mg/kg, iv administered 24 hrs after tumor implantation one dose per two day for total of four treatment measured after 24 hrs last postdose (reference value: 20.20 +/- 1.99 g). The class given is organism-based. More on the design: dose 12.5 mg/kg, route intravenous. As to conditions: in vivo.

In data set [5] the test system is Heps hepatoma (Mus musculus). Description: Antitumor activity against murine Heps hepatoma cells transplanted in iv dosed Kunming mouse assessed as tumor growth inhibition administered 24 hrs after tumor implantation one dose per two day for total of four treatment measured after 24 hrs last postdose.
For the next data set, the system named is BGC-823. The data set can be described thus: Antiproliferative activity against human BGC823 cells after 24 hrs by MTT assay. The class given is functional, cell-based. The settings on record: BGC-823, 24 h. Summed up: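 Cells grown at 37 °C in humidified 5% CO2 with benzylpenicillin and streptomycin. Compounds came from 0.01 mol/L DMSO stocks and were tested at eight two-fold dilutions in triplicate, with medium-only controls, for 24 h. MTT absorbance was read at 570 nm. Survival = A_treatment/A_control × 100. IC50 is the concentration giving 50% viability inhibition, as the mean of two separate experiments.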
In general terms: Tetrazolium assays rely on reduction of a dye to a coloured formazan, in cell work by metabolically active cells.

Data set [6] deals with HepG2. Description: Induction of apoptosis in human HepG2 cells assessed as pre-necrotic cells at 2 uM after 24 hrs using annexin V-propidium iodide staining by flow cytometry (reference value: 0.5%). The class given is functional.
The test system of data set [7] is HepG2. Description: Cell cycle arrest in human HepG2 cells assessed as accumulation at G2/M phase at 4 uM after 24 hrs using propidium iodide by Flow cytometry. It is filed as functional, cell-based. Summed up: (§2)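 HepG2 cells synchronised by 24 h serum starvation, then treated 24 h at 1, 2 or 4 µM. Cells fixed overnight in 70% ethanol at 4 °C and stained 15 min at 37 °C in the dark with hypotonic PI solution (0.1% sodium citrate, 0.1% Triton X-100, 0.05 mg/ml PI, 0.01 mg/ml RNase). DNA content measured by flow cytometry.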
On the technique in general: In flow cytometry, cells or beads pass a laser one at a time.

Data set [8] relates to HepG2. The data set can be described thus: Induction of apoptosis in human HepG2 cells assessed as activation of caspase 3 after 24 hrs by colorimetric assay. The class given is functional, cell-based. Put shortly: (§3)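 Kit colorimetric caspase-3 test. HepG2 cells treated at 1, 2 or 4 µM for 24 h at 37 °C, then lysed on ice 20 min and centrifuged. Supernatant containing 200 µg total protein incubated with Ac-DEVD-pNA 4 h at 37 °C; absorbance read at 405 nm. Fold activity = OD treated / OD control; mean ± SD, t-test.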

Data set [9] concerns HepG2. Description: Induction of apoptosis in human HepG2 cells assessed as late apoptotic cells at 1 uM after 24 hrs using annexin V-propidium iodide staining by flow cytometry (reference value: 3.4%). It is filed as functional.
Data set [10] deals with HepG2. The data set can be described thus: Induction of apoptosis in human HepG2 cells assessed as bright condensed chromatin in nuclei at 1 uM after 24 hrs by fluorescence microscopy.
For data set [11], the system named is HepG2. The data set can be described thus: Cell cycle arrest in human HepG2 cells assessed as accumulation at G2/M phase at 1 uM after 24 hrs using propidium iodide by Flow cytometry. The class given is functional, cell-based. Summed up:
as §2

Data set [12] concerns HepG2. The data set can be described thus: Induction of apoptosis in human HepG2 cells assessed as large proportion of cell became round in shape at 4 uM after 24 hrs […] by inverted light microscopy. The class given is functional, cell-based. Put shortly:
as §1

The test system of data set [13] is Heps hepatoma (Mus musculus). The data set can be described thus: Antitumor activity against murine Heps hepatoma cells transplanted in Kunming mouse assessed as tumor growth inhibition at 25 mg/kg, iv administered 24 hrs after tumor implantation one dose per two day for total of four treatment measured after 24 hrs last postdose relative to control.
Data set [14] concerns HepG2. The data set can be described thus: Induction of apoptosis in human HepG2 cells assessed as viable cells at 1 uM after 24 hrs using annexin V-propidium iodide staining by flow cytometry (reference value: 93.2%). It is filed as functional. As to conditions: HepG2, 24 h, read-out: Activity.
The subject of data set [15] is HepG2. Description: Induction of apoptosis in human HepG2 cells assessed as early apoptotic cells at 1 uM after 24 hrs using annexin V-propidium iodide staining by flow cytometry (reference value: 3%). The class given is functional.
For data set [16], the system named is HepG2. Description: Induction of apoptosis in human HepG2 cells assessed as activation of caspase 3 at 1 to 4 uM after 24 hrs by colorimetric assay relative to control. The class given is functional. Put shortly:
as §3

Data set [17] has as its system HepG2. Description: Induction of apoptosis in human HepG2 cells assessed as cell distortion at 4 uM after 24 hrs using by inverted light microscopy. The class given is functional, cell-based. Summed up: as §1
The test system of data set [18] is HepG2. Description: Induction of apoptosis in human HepG2 cells assessed as induction of cell integrity at 1 uM after 24 hrs by light microscopy. It is filed as functional, cell-based. Summed up: as §1
Data set [19] has as its system HepG2. Description: Induction of apoptosis in human HepG2 cells assessed as decrease in bcl-2 expression at 4 uM after 24 hrs by Western blot analysis. It is filed as functional, cell-based. Summed up: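 HepG2 cells treated 24 h at 1, 2 or 4 µM. Lysed in Tris-Cl pH 6.8 buffer containing SDS, glycerol, β-mercaptoethanol, PMSF and aprotinin; cleared at 12 000 × g, 15 min, 4 °C. Protein measured by BCA. Samples run on 15% SDS-PAGE, transferred to PVDF, probed overnight at 4 °C with primary antibodies against bcl-2, bax and pro-caspase-3, then IRDye 800 secondary 1 h at 37 °C.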

In the case of `CC(C)=CCC12OC(C)(C)C3CC(C=C4C(=O)c5c(O)cccc5OC431)C2=O` (stereo not given), the Activity was 24.7 g in the data set with Mus musculus [1]; 23.3% in the data set with HepG2 [2]; 26.3 g with Mus musculus [4]; 1.1% in the data set on HepG2 [6]; “Dose-dependent effect” in the data set on HepG2 [8]; 4.8% in the data set on HepG2 [9]. For the same molecule, the Activity in the data set with HepG2 [15] is recorded as 8.1%. The outcome with HepG2 [3], in the data set on HepG2 [7], in the data set with HepG2 [10], with HepG2 [11], in the data set with HepG2 [12] and in the data set with HepG2 [17] was Active. Further, the outcome with HepG2 [18] and with HepG2 [19] was Active. For the same molecule, the inhibition result in data set [5] was “Dose-dependent effect”. Further, the IC50 (as a rule, the concentration that gives 50% inhibition) with BGC-823 turned out to be 3.59 µM. For the same molecule, in [13], the inhibition in vivo (commonly the drop in the measured response relative to a control, in per cent) at 25 mg/kg is 32.3%. Further, the viability at 1 µM with HepG2 [14] amounted to 86.3%. Moreover, the “fold change (FC)” value with HepG2 [16] amounted to 3.

Source of the values: ChEMBL document CHEMBL1759837, “Studies on chemical modification and biology of a natural product, gambogic acid (III): determination of the essential pharmacophore for biological activity” (Eur J Med Chem, 2011).
